Screening data deposited in PubChem BioAssay by several laboratories.
PAX8 reporter: lowers PAX8-driven luciferase in RMG-I cells; RMG-I TPO-luciferase reporter, SteadyGlo, 24 h; inhibition, % at 12.6 µM; actives 1.2% (n = 360,000); AID 652154;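 active = mean replicate inhibition at least 60% with every replicate also reaching 60%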;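 also: luciferase light reporting Pax8 driven TPO promoter activity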
PfHsp90 set2: growth inhibition of yeast expressing Plasmodium Hsp90 | S. cerevisiae expressing PfHsp90, BacTiter-Glo ATP, 48 h; yeast lacking PDR1 and PDR3 efflux regulators | inhibition, % at 9.4 µM | actives 0.32% (n = 310,000);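 active = every replicate shows inhibition above about 80%, whatever the replicate mean, limit read from the data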
N-glyco inh: N-linked glycosylation inhibition. D54 ERlucT glycosylation luciferase reporter, 24 h; percent of 100 nM tunicamycin response. reporter increase, % at 12.5 µM. actives 0.23% (n = 360,000). AID 588692;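 active = mean luciferase reporter signal, scaled so untreated is 0 and the glycosylation-blocking control 100, at or above a set limit in every replicate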;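 also: luciferase carries N-glycosylation sites so blocking glycosylation raises the light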
HIV Env fusion: HIV envelope-mediated fusion inhibition; actives 1.1% (n = 360,000); inhibition, % at 12.3 µM; HeLa-JRFL Env/CEM21 cell fusion, luciferase;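 active = mean replicate inhibition score of at least 50 and every replicate individually at or above 50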
Arr AP2 block: inhibitors of human beta-arrestin and AP2 interaction; inhibition, % at 10 µM; actives 0.31% (n = 340,000); FITC-arrestin peptide / GST-AP2 beads, flow cytometry; AP2 beta2 appendage carries R879A mutation;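 active = inhibition above a set limit, near 3 SD of compounds lacking own fluorescence, cut at about 54% in these data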
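System: GST-AP2 R879A glutathione beads. Medium: PBS with 0.05% Tween 20 and 0.1% BSA. Also added: FITC-arrestin peptide, 50 nM. Incubation: 12 min plus 1 h, RT. Measured by: high-throughput flow cytometry of beads, ex 488, em 535 nm. Evaluation: percent drop in bead-associated FITC signal.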
Rtt109 Vps75: blocks Candida albicans Rtt109/Vps75 acetyltransferase activity; Q5AAJ8; purified Rtt109/Vps75, ThioGlo CoA-SH fluorescence, 4 h; inhibition, % at 34.9 µM; actives 0.16% (n = 330,000); AID 540336;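 active = inhibition of at least 50% in every replicate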
Target sequence (Q5AAJ8 whole entry, looked up): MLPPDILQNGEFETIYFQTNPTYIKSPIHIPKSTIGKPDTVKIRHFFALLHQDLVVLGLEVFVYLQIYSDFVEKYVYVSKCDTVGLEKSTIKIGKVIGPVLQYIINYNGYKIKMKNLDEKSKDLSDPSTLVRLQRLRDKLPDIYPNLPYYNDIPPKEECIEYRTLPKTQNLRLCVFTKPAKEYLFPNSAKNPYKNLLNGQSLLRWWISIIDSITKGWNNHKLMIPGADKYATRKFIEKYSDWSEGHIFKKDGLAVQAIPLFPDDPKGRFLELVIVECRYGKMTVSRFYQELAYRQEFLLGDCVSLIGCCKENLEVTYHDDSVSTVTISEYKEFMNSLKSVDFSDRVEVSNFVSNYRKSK
Hits are given with their value; [ ] = remark or other dose. An excerpt weighted towards active compounds, which were near 2.3% of everything screened.

How did CC(=O)NN1C(=O)c2ccccc2NC1c1cccc([N+](=O)[O-])c1 (centres undefined) do in these assays?
PAX8 reporter: inactive; PfHsp90 set2: inactive; N-glyco inh: inactive; HIV Env fusion: inactive; Arr AP2 block: inactive; Rtt109 Vps75: inactive

How did O=C(CNS(=O)(=O)c1ccc(Br)cc1Cl)OCC(=O)c1ccc[nH]1 do in these assays?
PAX8 reporter: inactive; PfHsp90 set2: inactive; N-glyco inh: inactive; HIV Env fusion: inactive; Arr AP2 block: inactive; Rtt109 Vps75: inactive

Results for CCN(Cc1ccc(OC)c(F)c1)C(C)C(=O)Nc1ccc(S(=O)(=O)N2CCCC2)cc1 (centres undefined) ?
PAX8 reporter: inactive; PfHsp90 set2: inactive; N-glyco inh: inactive; HIV Env fusion: 57; Arr AP2 block: inactive; Rtt109 Vps75: inactive

How did COc1cc(CN2CCCC(C(=O)c3ccc4c5c(cccc35)CC4)C2)cc(OC)c1O (centres undefined) do in these assays?
PAX8 reporter: inactive; PfHsp90 set2: inactive; N-glyco inh: inactive; HIV Env fusion: 56; Arr AP2 block: inactive

How did Cc1cc(C)cc(N=c2c([N+](=O)[O-])nn(-c3ccc4c(c3)OCCO4)n2O)c1 do in these assays?
PAX8 reporter: 100; PfHsp90 set2: inactive; N-glyco inh: inactive; HIV Env fusion: 65; Arr AP2 block: inactive; Rtt109 Vps75: inactive

How did COc1ccc(C#Cc2cnc3c(c2)C(=O)N([C@H](C)CO)C[C@@H](C)[C@H](CN(C)C(=O)CC2CC2)O3)cc1 do in these assays?
PAX8 reporter: inactive

What do the screens show for `C[C@@H]1CCCCO[C@@H](CN(C)C(=O)NC2CCCCC2)[C@@H](C)CN([C@@H](C)CO)C(=O)c2cc(NC(=O)Nc3ccc(C(F)(F)F)cc3)ccc2O1`?
PAX8 reporter: 74.3; HIV Env fusion: inactive

What do the screens show for `Cc1cccc2sc(NC(=O)CCNC(=O)c3ccco3)nc12`?
PAX8 reporter: inactive; PfHsp90 set2: inactive; N-glyco inh: inactive; Arr AP2 block: inactive; Rtt109 Vps75: inactive

How did O=S(=O)(Nc1cc(Sc2ncn[nH]2)c(O)c2ccccc12)c1ccccc1 do in these assays?
PAX8 reporter: 111; PfHsp90 set2: inactive; N-glyco inh: inactive; HIV Env fusion: inactive; Arr AP2 block: inactive; Rtt109 Vps75: active

What do the screens show for `C[C@H]1CCCCO[C@H](CN(C)C(=O)NC2CCCCC2)[C@@H](C)CN([C@@H](C)CO)C(=O)c2cc(NC(=O)Nc3ccc(C(F)(F)F)cc3)ccc2O1`?
PAX8 reporter: 87.1; HIV Env fusion: inactive

What do the screens show for `Cc1c(P(=S)(c2ccccc2)c2ccccc2)[n+]2ccccc2n1C/C=C/c1ccccc1`?
PAX8 reporter: 101; N-glyco inh: inactive; HIV Env fusion: inactive

How did C[C@@H]1CN([C@H](C)CO)C(=O)Cc2cc(NC(=O)NC3CCCCC3)ccc2O[C@H]1CN(C)C(=O)Nc1ccc2c(c1)OCO2 do in these assays?
PAX8 reporter: inactive; HIV Env fusion: inactive

What do the screens show for `COc1ccc(-c2cnc3c(c2)C(=O)N([C@H](C)CO)C[C@H](C)[C@@H](CN(C)S(=O)(=O)c2ccc(OC)cc2)O3)cc1`?
HIV Env fusion: inactive

How did Cc1[nH]c2ccccc2c1C(=O)CSc1nc2cc(S(=O)(=O)N3CCCCC3)ccc2o1 do in these assays?
PAX8 reporter: inactive; PfHsp90 set2: inactive; HIV Env fusion: 65; Arr AP2 block: inactive; Rtt109 Vps75: inactive

Results for CC[C@H](C)[C@@H]1NC(=O)[C@@H](CC(C)C)NC(=O)[C@H](C(C)C)NC(=O)[C@H]2CSSC[C@H](NC1=O)C(=O)N2 ?
PAX8 reporter: 115.9; N-glyco inh: inactive; HIV Env fusion: 69.3

Results for C[C@H]1CN([C@@H](C)CO)C(=O)c2ccccc2-c2ccccc2CO[C@H]1CN(C)Cc1ccc(Oc2ccccc2)cc1 ?
PAX8 reporter: inactive

How did Cc1noc(C)c1NC(=O)N(C)C[C@@H]1OCCCC[C@H](C)Oc2ccc(NC(=O)Cc3ccccc3)cc2C(=O)N([C@H](C)CO)C[C@@H]1C do in these assays?
HIV Env fusion: inactive

What do the screens show for `COc1cccc(/C=N/Nc2ncnc3scc(-c4ccccc4)c23)c1O`?
PAX8 reporter: 76; PfHsp90 set2: 100; N-glyco inh: inactive; HIV Env fusion: inactive; Arr AP2 block: inactive; Rtt109 Vps75: inactive

Results for CCNC(=O)C[C@@H]1CC[C@@H]2[C@H](COC[C@@H](O)CN2C(=O)c2ccccn2)O1 ?
PAX8 reporter: inactive; HIV Env fusion: 65[16.7 µM]

What do the screens show for `C[C@@H]1CN([C@@H](C)CO)C(=O)c2cc(NC(=O)Nc3ccc(F)cc3)ccc2O[C@@H](C)CCCCO[C@H]1CN(C)S(=O)(=O)c1cn(C)cn1`?
PAX8 reporter: inactive; HIV Env fusion: inactive

How did C[C@H]1CCCCO[C@@H](CN(C)Cc2ccc(C(F)(F)F)cc2)[C@@H](C)CN([C@@H](C)CO)C(=O)c2cc(NS(=O)(=O)c3ccccc3)ccc2O1 do in these assays?
PAX8 reporter: 86.8; HIV Env fusion: inactive

How did CCC(=O)Nc1cc(C(=O)O)ccc1S(=O)(=O)c1ccc(C)cc1 do in these assays?
PAX8 reporter: 64; PfHsp90 set2: inactive; N-glyco inh: inactive; Arr AP2 block: inactive; Rtt109 Vps75: inactive

Results for CCn1c2ccccc2c2cc(NC(=O)CSc3nnc(-c4ccccc4OC)n3N)ccc21 ?
PfHsp90 set2: inactive; N-glyco inh: inactive; HIV Env fusion: 133.4; Arr AP2 block: inactive; Rtt109 Vps75: inactive

How did CCCCOC(=O)/C(=C/c1cn(C)c2ccccc12)NC(=O)c1ccc(OC)cc1 do in these assays?
PAX8 reporter: inactive; PfHsp90 set2: inactive; N-glyco inh: inactive; HIV Env fusion: inactive; Arr AP2 block: inactive; Rtt109 Vps75: inactive

What do the screens show for `C[C@H](CO)N1C[C@H](C)[C@@H](CN(C)CC2CC2)Oc2c(NC(=O)C3CCCCC3)cccc2C1=O`?
HIV Env fusion: inactive

What do the screens show for `C[C@@H]1CN([C@H](C)CO)C(=O)Cc2cc(NC(=O)c3ccncc3)ccc2O[C@@H]1CN(C)CC1CC1`?
PAX8 reporter: inactive; HIV Env fusion: inactive

How did CO[C@@H]1CN(C)C(=O)c2cc(NS(=O)(=O)c3ccccc3)ccc2OC[C@@H](C)N(Cc2ccccn2)C[C@H]1C do in these assays?
HIV Env fusion: inactive

Results for CO[C@@H]1CN(C)C(=O)c2ccc(NS(=O)(=O)c3cn(C)cn3)cc2OC[C@@H](C)N(Cc2ccc(C(F)(F)F)cc2)C[C@H]1C ?
PAX8 reporter: inactive

Results for C[C@H]1CN([C@@H](C)CO)C(=O)c2cccc(NC(=O)Nc3ccccc3)c2O[C@@H]1CN(C)Cc1ccc(Cl)c(Cl)c1 ?
PAX8 reporter: inactive; HIV Env fusion: 62[16.7 µM]

Results for C[C@H]1CN([C@@H](C)CO)C(=O)Cc2cc(NS(=O)(=O)c3cn(C)cn3)ccc2O[C@@H]1CN(C)Cc1ccc(C(F)(F)F)cc1 ?
PAX8 reporter: inactive; HIV Env fusion: inactive

How did Brc1ccc(-n2cc(-c3ccccc3)c3c(NN4CCOCC4)ncnc32)cc1 do in these assays?
PAX8 reporter: 95.3; PfHsp90 set2: inactive; N-glyco inh: inactive; Arr AP2 block: inactive; Rtt109 Vps75: inactive

How did C[C@@H]1CCCCO[C@H](CN(C)C(=O)c2ccccc2)[C@@H](C)CN([C@H](C)CO)C(=O)c2cc(NC(=O)C3CCCCC3)ccc2O1 do in these assays?
PAX8 reporter: inactive; HIV Env fusion: inactive
